rRNA inh HTS: inhibitors of bacterial rRNA selective over humanized ribosomes | E. coli WT GFP vs humanized-ribosome RFP mutants, fluorescence, 24 h; hits give low values; DMSO median 0, no signal -100 | GFP signal change (wild-type ribosome), % (test concentration not listed) | hit rate 1.6% among 350,000 | AID 720706;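 active = significant combined selectivity score with lowered wild-type GFP, culture density cut under 30%, mutant RFP and density less affected; inactive = any of these conditions unmet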
RAD52 inh: inhibitors of human RAD52 DNA annealing | P43351 | recombinant RAD52 DNA annealing, FRET fluorescence | inhibition, % at 18.7 µM | hit rate 0.46% among 360,000 | AID 651710;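 active = every replicate showing at least 50% inhibition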
Target sequence (P43351 whole entry, looked up): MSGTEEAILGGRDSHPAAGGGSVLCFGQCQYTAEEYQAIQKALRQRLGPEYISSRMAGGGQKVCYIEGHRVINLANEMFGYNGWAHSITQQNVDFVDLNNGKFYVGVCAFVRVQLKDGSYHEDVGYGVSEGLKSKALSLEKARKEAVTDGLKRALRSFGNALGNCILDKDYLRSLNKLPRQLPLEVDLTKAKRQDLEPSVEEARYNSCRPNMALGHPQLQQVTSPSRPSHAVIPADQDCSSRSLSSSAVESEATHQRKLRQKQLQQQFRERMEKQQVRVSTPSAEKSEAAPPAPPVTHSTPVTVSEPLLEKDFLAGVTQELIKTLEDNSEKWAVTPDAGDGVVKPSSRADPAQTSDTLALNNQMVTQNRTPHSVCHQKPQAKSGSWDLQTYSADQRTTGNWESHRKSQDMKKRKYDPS
Cneo AK release: Cryptococcus neoformans lysis via adenylate kinase release; lysis activity, % at 15 µM; C. neoformans lysis, adenylate kinase release luminescence, 4 h; normalised: neutral wells 0, clomiphene wells 100; hit rate 0.2% among 360,000;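 active = mean lysis activity across replicates of at least 80%, whatever share of replicates individually reach that level; inactive = mean lysis activity below 80%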
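Signal: Adenylate kinase release luminescence | Assay system: Log-phase Cryptococcus neoformans yeast cells | Input: Cells at 5 × 10^6 per mL | Buffer or medium: Fresh YPD growth medium | Compound: Single dose | Schedule: Static 4 h at 37 °C with compound, 1 h detection | Controls: Clomiphene | Read-out: Luminescence rise reflecting yeast cell lysis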
PglD inh: inhibitors of Campylobacter jejuni PglD acetyltransferase. purified PglD enzyme, DTNB colorimetric CoA detection. inhibition, % at 12.5 µM. hit rate 0.098% among 360,000; in the data active = inhibition above about 16%, passing the limit was not always enough
RAD54 branch: blocks human RAD54 Holliday junction branch migration; Q92698; FAM/BHQ fluorescence; inhibition, % at 10.4 µM; hit rate 0.14% among 360,000;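 active = mean normalized replicate activity at least 40 and at least half of replicates scoring 40 or more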;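 also: 0% = median of neutral control wells and 100% = median of positive control wells; inhibitors cause a drop in the FAM fluorescence signal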
Numbers without * were called inactive; · = not tested or not shown. The list is not random: actives were taken first. Their share in the collection is about 1.9%.

SMILES | rRNA inh HTS | RAD52 inh | Cneo AK release | PglD inh | RAD54 branch
COc1ccccc1-c1nc(SCC(=O)Nc2ccccc2F)n[nH]1 | -26.9* | -9.6 | 0.2 | 5.0 | -2.2
Cc1ccc(-c2ccc([C@@H]3[C@@H](CO)N4CCCCN(C(=O)c5ccncc5)C[C@@H]34)cc2)cc1 | -0.3 | 2.2 | -2.1 | 4.5 | -3.5
COc1ccc(/C=C/C(=O)Nc2cc(S(=O)(=O)N3CCCCC3)ccc2N2CCCCC2)cc1OC | · | · | 3.0 | -8.1 | -7.9
O=C(c1ccco1)c1nnn(Cc2ccccc2)c1-c1ccccc1 | -35.8* | -45.4 | -0.5 | 1.5 | 1.2
Cc1cccc2nc(COc3ccc4ccccc4c3Br)cn12 | -26.9* | -15.2 | · | · | ·
Cc1ccc(S(=O)(=O)N2C[C@@H]3N[C@H](C2)[C@@H]3c2ccc(-c3cccc(C)c3)cc2)cc1 | -8.4 | · | · | · | ·
O=S(=O)(c1ccccc1)N1CCN=C1SCc1ccc(Cl)cc1 | -30.4 | 0.0 | · | · | ·
C=CCc1ccc(OCCCCN2CC(C)CC(C)C2)c(OC)c1 (configuration not stated) | -22.1* | -9.5 | 3.7 | 2.3 | 1.9
CCCCCCCCN1N=N[C@H]2[C@H]1[C@@H]1C[C@H]2N(C(=O)OC(C)(C)C)O1 | -31.9* | -7.7 | 4.2 | 3.2 | -3.3
CCS(=O)(=O)NCC[C@@H]1CC[C@@H](NC(=O)Nc2cc(Cl)cc(Cl)c2)[C@H](CO)O1 | -2.2 | -12.5 | -1.3 | -2.4 | 7.5
CN(Cc1ccccc1)c1nc(-c2ccc([N+](=O)[O-])cc2)nc2ccccc12 | · | · | 1.0 | 4.2 | -4.4
Cn1nc(C(=O)Nc2ccc(S(=O)(=O)N3CCCCC3)cc2)c2ccccc2c1=O | -21.4* | -10.6 | -0.3 | -4.2 | 9.3
CO[C@H]1CN(C)C(=O)c2ccc(NC(=O)C3CC3)cc2OC[C@H](C)N(Cc2cncnc2)C[C@@H]1C | -1.2 | · | · | · | ·
COc1ccc(Nc2nc(C(=O)N3CCc4cc(OC)c(OC)cc4C3)cs2)cc1 | -38.8* | -36.3 | · | · | ·
CCOC(=O)C1=C(N)Oc2cc(O)ccc2C1c1ccc([N+](=O)[O-])cc1 (configuration not stated) | -44.5* | -14.9 | · | · | ·
CO[C@@H]1CC[C@@H]2CCN(C)C(=O)CC3(CCCCC3)CN(C)C(=O)c3cc(C#N)ccc3OC[C@H]1O2 | -5.5 | -6.1 | 0.0 | -1.6 | 5.9
CO[C@@H]1CN(C)C(=O)c2cc(NC(=O)Nc3ccc(Cl)cc3)ccc2OC[C@H](C)N(C)C[C@H]1C | -4.5 | · | · | · | ·
Nc1nc(Nc2ccccc2F)nc(N2CCOCC2)c1[N+](=O)[O-] | -19.9* | -6.1 | · | · | ·
C/C=C/c1ccc([C@@H]2[C@@H](CO)N(C(=O)CC)[C@@H]2CNC(=O)C2CC2)cc1 | 0.4 | -35.1 | 1.4 | -2.8 | -8.7
Nc1nc(=S)ss1 | -13.3* | -16.2 | 0.0 | 2.8 | 3.7
Cc1cc(C2(c3ccc(O)c(C)c3)C(=O)N(C)c3ccc(Br)cc32)ccc1O | -40.3* | -13.5 | 1.2 | 2.4 | -10.0
O=C(C1CC1)N1CCC(c2nc(-c3ccc(S(=O)(=O)N4CCCC4)cc3)no2)CC1 | 2.4 | -12.1 | -3.8 | -0.8 | -3.4
Fc1ccccc1NC(=S)NCCc1cccc(Cl)c1 | -24.6 | -5.4 | 97.3* | 2.9 | -0.4
O=C(C[C@H]1CC[C@@H](NC(=O)Nc2ccc(C(F)(F)F)cc2)[C@@H](CO)O1)NCc1cccc(F)c1 | -4.3 | 3.3 | 20.9 | 3.2 | 10.1
N#Cc1c2n(c3c(=O)n(Cc4ccccc4)cnc13)CCCC2 | -24.6* | -2.3 | -0.8 | 2.0 | 14.1
SMILES | rRNA inh HTS | RAD52 inh | Cneo AK release | PglD inh | RAD54 branch
CC(C)NC(=O)N(C)C[C@H]1OCCCC[C@H](C)Oc2ccc(NC(=O)c3ccncc3)cc2C(=O)N([C@@H](C)CO)C[C@@H]1C | -0.6 | · | · | · | ·
Cn1nc(-c2ccc(Cl)cc2)c2cc(C(=O)NCCCN3CCOCC3)sc21 | · | · | 2.3 | -5.9 | 84.2*
CCN(C(=O)COC(=O)c1cc(-c2ccc(C)o2)nc2ccccc12)C1CCS(=O)(=O)C1 (configuration not stated) | 13.5 | -33.9 | · | · | ·
CN(C)C(=O)c1ccc(-c2ccc([C@H]3[C@H]4CN(CCC(F)(F)F)CCCCN4[C@H]3CO)cc2)cc1 | 1.0 | 8.9 | 85.2* | 3.1 | -3.5
NC(=O)c1sc(=S)n(-c2ccc(Br)cc2)c1N | -31.0* | -16.3 | -3.5 | 6.8 | -11.9
O=C(COc1ccccc1F)NNC(=O)c1cccc(-n2cccc2)c1 | -43.5* | -3.9 | -1.4 | -2.9 | 9.0
CCS(=O)(=O)NCC[C@H]1CC[C@H](NS(=O)(=O)c2cccc(F)c2)[C@H](CO)O1 | -0.8 | -2.5 | 110.2* | -0.7 | 8.2
NC(=O)C1CCN(C2=C(NS(=O)(=O)c3ccc(Cl)cc3)C(=O)c3ccccc3C2=O)CC1 | -21.1* | 5.9 | · | · | ·
CC(=O)N1[C@@H]2Cn3c(cccc3=O)[C@H]1[C@@H](C(=O)NCC1CCCCC1)[C@@H]2CO | 2.1 | 58.8* | 0.2 | 2.1 | 8.4
CC(C)NC(=O)N[C@H]1CC[C@@H](CCNC(=O)C2CC2)O[C@@H]1CO | 2.5 | 24.1 | 93.2* | 2.5 | -1.1
Cc1ccc(S(=O)(=O)N[C@@H]2CC[C@H](CC(=O)NCc3ccc(Cl)c(Cl)c3)O[C@@H]2CO)cc1 | -21.4 | -1.3 | -6.9 | -1.0 | 1.9
COc1ccc(C(=O)c2c(N)sc3c2CCN(C(=O)OC(C)(C)C)C3)cc1 | · | -15.9 | -3.4 | 7.3 | -14.1
CNC(=S)N1N=C(c2cccs2)CC1c1ccc(OC)cc1 (configuration not stated) | -20.6* | -20.2 | -5.1 | 8.2 | 8.4
O=C(Nc1ccc(C(=O)O)cc1)Nc1cccc([N+](=O)[O-])c1 | 11.0 | -21.7 | · | · | ·
Cc1cc(S(=O)(=O)N(Cc2ccc(F)cc2)CC2CCCO2)ccc1-n1cnnn1 (configuration not stated) | -20.8* | -17.5 | 0.3 | 2.1 | 4.0
Cc1cccc(-c2ccc([C@H]3[C@@H](CO)N4CCCCN(S(=O)(=O)c5ccccc5F)C[C@H]34)cc2)c1 | -52.2 | · | 27.7 | -1.5 | 14.5
CC12CCC(/C(=C/NNc3ccc([N+](=O)[O-])cc3[N+](=O)[O-])C1=O)C2(C)C (configuration not stated) | -23.2* | -1.3 | -0.8 | -5.4 | -11.9
COc1ccccc1-c1nc2c3ccccc3nc(=S)n2[nH]1 | -27.3* | -10.8 | 1.0 | -0.2 | 5.6
O=C(CCN1CCCCC1)N[C@H]1CC[C@H](CCn2cc(-c3cccc(F)c3)nn2)O[C@H]1CO | 1.9 | -2.1 | 2.7 | 2.1 | 3.6

Screens from PubChem.
